Results as given in article PMC4005387 (MedChemComm, 2014).

Experiments:
[1] = biological target: KIX N627C / fluorescently-labeled MLL peptide (Mus musculus, UniProt P45481, N627C); settings: fragment covalently associated with KIX N627C; cited from earlier work
[2] = biological target: KIX N627C mutant (Mus musculus, UniProt P45481, N627C); experiment: LC-MS Tethering: labelling of KIX N627C by disulphide fragment; format: binding; settings: 5 mM BME, 250 μM fragment
[3] = biological target: KIX H602C (Mus musculus, UniProt P45481, H602C); experiment: LC-MS analysis of labelling of KIX H602C by disulphide fragments; format: binding
Sequence of KIX H602C (P45481 586-665 H602C limits assumed): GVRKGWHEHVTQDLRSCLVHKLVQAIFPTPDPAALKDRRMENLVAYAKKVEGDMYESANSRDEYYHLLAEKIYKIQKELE
Summary of the method: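 Tethering reactions of KIX H602C with ten hit disulphide fragments from the FP screen were run at increasing β-ME stringency to compare relative affinities. Mass spectrometry gave the percent of protein carrying each fragment through the disulphide.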

Sequence of KIX N627C / fluorescently-labeled MLL peptide (P45481 586-665 N627C limits assumed): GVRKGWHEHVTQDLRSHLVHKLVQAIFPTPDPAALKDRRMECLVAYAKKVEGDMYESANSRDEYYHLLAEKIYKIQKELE
Sequence of KIX N627C mutant (P45481 586-665 N627C limits assumed): as above

| percent of KIX N627C mutant labelled [2] | percent labelling of KIX ([3]; 5 mM β-ME, KIX H602C, MS) | DR50 (concentration at which 50% of the KIX H602C mutant is bound by the fragment) ([3]; LC-MS dose-response, result in words) | SMILES | inhibition of MLL binding [1] |
| --- | --- | --- | --- | --- |
| 82% | – | – | CN(C)CCSSCCC(=O)N1CCC(O)(c2ccc(Cl)c(C(F)(F)F)c2)CC1 [1A10] | effective inhibitors of MLL binding |
| – | – | – | COc1ccc2cc([C@H](C)C(=O)NCCSSCCN)ccc2c1 [1C11] | effective inhibitors of MLL binding |
| – | ~ 70% | lower with the fragment 3D4 than 6D11 | CC(=O)Nc1ccc(Cl)c(NC(=O)NCCSSCCN(C)C)c1 [3D4] | – |
